A number with no mark means an inactive call. Records with an inconclusive call do not appear. Active and inactive are the calls of the source.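 How the source made its calls, unless noted: active means RAM network inhibition above 8.4% in each of two replicates, 3 SD over the compound average; inconclusive means above 8.4% inhibition in only one replicate; inactive means 8.4% inhibition or less in each replicate.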

Experiment [1] is described as follows: S. cerevisiae growth inhibition in permissive medium (OD615), pilot counter-assay for S. cerevisiae lifespan shortening project, permissive growth control (AID 705;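 active means growth inhibition above 25% in both replicates, a cutoff set 3 SD above the mean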). The note with it: OD615, 24 h, at 10 µM, active compounds read high. In a few lines: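 System: S. cerevisiae with engineered DeaD lifespan system / Measured by: absorbance (optical density) at 615 nm / Read-out: reduction in yeast growth (OD615) / Times: 4 h cell pre-growth, 24 h exposure at 30 °C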

Experiment [2] in a line: S. cerevisiae growth inhibition in restrictive medium, OD615, pilot screen, restrictive growth control, yeast lifespan reduction project (AID 706;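 active means growth inhibition above a set limit, 3 SD over mean compound inhibition, in both replicates, cut at about 43% in these data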;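 further: modified DeaD lifespan yeast strain shifted to restrictive glucose medium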). The note with it: OD615, 48 h, at 10 µM, active compounds read high. Put shortly: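 System: Engineered S. cerevisiae DeaD strain | Buffer or medium: Glucose-based CSMM-D restrictive medium | Schedule: 4 h pre-incubation, 48 h exposure at 30 °C | Technique: Optical density at 615 nm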

Experiment [3] is described as follows: doxorubicin toxicity protection in MRP-1 cells – H69AR cells, CellTiter-Glo, duplicate, MRP-1 activator project, pilot screen (AID 807;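 active means viability increase at or above a cutoff of the median across tested compounds plus 3 SD, cut at about 8.5% in these data, passing the limit was not always enough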;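 further: compound pretreatment 18-22 h then 72 h combined with doxorubicin; 0% = doxorubicin alone and 100% = vehicle without doxorubicin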). The note with it: H69AR viability with doxorubicin, CellTiter-Glo luminescence; at 10 µM; active compounds read high.
The nature of experiment [4]: viability of HCT116 without oncogenic beta-catenin – human colon tumor cells, pilot screen (AID 823;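 active means cell viability at or below a set limit in both duplicate runs, the limit being the all-compound median minus 4 SD, cut at about 23% in these data, passing the limit was not always enough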;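 further: 0% = wells killed by 20 µM Hyamine and 100% = untreated DMSO cell wells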). Conditions: HCT116 beta-catenin knockout viability, CellTiter-Glo, 60 h; at 10 µM; active compounds read low.
The nature of experiment [5]: viability of PTEN-null HCT116 cells – cell-based, HCT116 clonal line, CellTiter-Glo, pilot screen (AID 824;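 active means viability at or below 27.92% in each of two runs, the all-compound median minus 4 SD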;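 further: 0% = 20 µM Hyamine control and 100% = vehicle cell control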). Conditions: HCT116 PTEN-deleted viability, 60 h, at 10 µM, active compounds read low.
A short description of experiment [6]: RAM pathway blockade in budding yeast – dse1pr::URA3 reporter, 5-FOA selection, pilot screen (AID 869;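 active means inhibition over a set limit, the all-compound mean plus 3 SD, in both replicate runs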;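 further: 0% = DMSO wells with no growth and 100% = 10 µM 1-NA-PP1 with full growth; RAM network block rescues cells from 5-FOA so hits raise OD615 growth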). Conditions: S. cerevisiae dse1pr::URA3 5-FOA growth, OD615, 2 d; at 10 µM; active compounds read high; strain carries analog-sensitive mutant Cbk1 kinase.
Experiment [7] can be described thus: RAM signaling pathway blockade in yeast – S. cerevisiae, Pdr1DBD-CYC8 efflux-inhibited sensitized strain, primary screen (AID 1298).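 Further: 0% = DMSO untreated cells without growth and 100% = 10 µM 1-NA-PP1 full growth; higher means more yeast growth rescued from 5-FOA killing.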 Conditions: S. cerevisiae cbk1-as DSE1-URA3 strain, 5-FOA growth OD615, 2 d; at 50 µM; active compounds read high.

With `Cn1c(=O)c2c(nc(CN3CCCCC3)n2Cc2c(F)cccc2Cl)n(C)c1=O`, the growth inhibition is -2.88% in experiment [1] and -10.9% in experiment [2]. Moreover, in experiment [3], the viability increase is -2.22%. Moreover, the viability is 102% in experiment [4] and 93.2% in experiment [5]. In addition, the inhibition in experiment [6] was 3.12%. For the same compound, the RAM network inhibition in experiment [7] was 4.38%.

Take `O=C(COc1ccccc1F)c1ccc(O)cc1O`: the growth inhibition in experiment [1] was -0.53%; in experiment [2] it was 3.7%. Moreover, in experiment [3], the viability increase is 1.2%. Moreover, the viability was 101% in experiment [4] and 106% in experiment [5]. Moreover, the inhibition in experiment [6] is 0.25%. The RAM network inhibition in experiment [7] was -1.69%.

As to `CCc1cc(C(=O)Cc2cnn(-c3ccccc3)c2)c(O)cc1O`, the growth inhibition in experiment [1] was -6.31%; in experiment [2], -9.12%. In experiment [3], the viability increase is -2.95%. Further, the viability is 101% in experiment [4] and 99.1% in experiment [5]. Besides, in experiment [6], the inhibition was 1.42%. Further, the RAM network inhibition in experiment [7] was 3.54%.

Consider `CCOC(=O)N1CCN(C(=O)CSc2nc3c(cnn3-c3ccccc3)c(=O)[nH]2)CC1`, for which the growth inhibition was -2.34% in experiment [1] and -4.3% in experiment [2]. In experiment [3], the viability increase was -4.92%. Further, the figures for the viability in experiment [4] and in experiment [5] were 98.9% and 99%, respectively. In experiment [6], the inhibition is 0.19%. Also, the RAM network inhibition in experiment [7] was -1.2%.

In the case of `Cc1ccc(CNC(=O)CCS(=O)(=O)c2cccc3nsnc23)cc1`, the growth inhibition in experiment [1] was -2.81%; in experiment [2], -1.48%. In addition, the viability increase in experiment [3] was -1.57%. For the same compound, the results for the viability in experiment [4] and in experiment [5] were 103% and 104%, respectively. The inhibition in experiment [6] is 1.64%. Also, the RAM network inhibition in experiment [7] is 6.91%.

As to `COC(=O)C1CCN(C(=O)c2ccccc2NC(C)=O)CC1`, the results for the growth inhibition in experiment [1] and in experiment [2] were -12% and -16.4%, respectively. In addition, the viability increase in experiment [3] is -0.52%. The viability was 101% in experiment [4] and 99.6% in experiment [5]. Also, the inhibition in experiment [6] is -0.23%. For the same compound, in experiment [7], the RAM network inhibition is 2.21%.

Regarding `Cc1cc(=O)oc2c(N)c(O)ccc12`, the growth inhibition in experiment [1] is -4.57%; in experiment [2], -11.6%. In addition, the viability increase in experiment [3] is -4.95%. The viability is 101% in experiment [4] and 98.5% in experiment [5]. For the same compound, the inhibition in experiment [6] was 0.53%. The RAM network inhibition in experiment [7] is 1.88%.

`Cc1[nH]c(=O)[nH]c(=O)c1S(=O)(=O)N1CCCC(C(=O)N2CCC(Cc3ccccc3)CC2)C1` (centres undefined): the growth inhibition was -7.81% in experiment [1] and -8.27% in experiment [2]. For the same compound, the viability increase in experiment [3] is 0.94%. The values for the viability in experiment [4] and in experiment [5] were 100% and 101%, respectively. Moreover, the inhibition in experiment [6] was 0.385%. In experiment [7], the RAM network inhibition was 3.66%.

Consider `CCN(c1ccccc1)c1cc(C)nc2ncnn12`, for which the growth inhibition in experiment [1] is -18%; in experiment [2], -1.56%. Also, the viability increase in experiment [3] is -3.24%. The viability is 96.7% in experiment [4] and 94.9% in experiment [5]. Moreover, the inhibition in experiment [6] is 1.6%. The RAM network inhibition in experiment [7] is 4.57%.

As to `C=CCSc1nc2c(c(=O)[nH]c(=O)n2C)n1Cc1ccc(C)cc1`, the growth inhibition in experiment [1] was -12.1%; in experiment [2], -7.22%. Besides, the viability increase in experiment [3] is -3.38%. Besides, the viability in experiment [4] was 90.1%; in experiment [5], 86.4%. The inhibition in experiment [6] was 2.6%. In addition, the RAM network inhibition in experiment [7] was 7.02%.

`COc1ccc(NCCNc2ccc(OC)cc2)cc1`: the growth inhibition was 5.4% in experiment [1] and 7.97% in experiment [2]. The viability increase in experiment [3] is -0.82%. For the same compound, the viability in experiment [4] was 58.9%; in experiment [5], 59.5%. Further, the inhibition in experiment [6] is 0.6%. Moreover, the RAM network inhibition in experiment [7] was 6.32%.

On to `COc1ccc(C2(O)CCN(C(=O)Cc3cccnc3)CC2)cc1`, for which the growth inhibition is -20.4% in experiment [1] and -12% in experiment [2]. The viability increase in experiment [3] is 1.04%. In addition, the viability in experiment [4] was 99.3%; in experiment [5] it was 94.7%. For the same compound, the inhibition in experiment [6] is 1.03%. Moreover, the RAM network inhibition in experiment [7] is 1.03%.

As to `O=C(CCSCCc1ccccn1)Nc1nccs1`, the growth inhibition in experiment [1] was 6.12%; in experiment [2], 8.44%. In experiment [3], the viability increase is -0.56%. The values for the viability in experiment [4] and in experiment [5] were 102% and 94.8%, respectively. Besides, the inhibition in experiment [6] is 2.55%. In addition, the RAM network inhibition in experiment [7] was 0.66%.

Take `CN1C(=O)c2cccc(NC(=O)Cc3ccccc3)c2C1=O`: the growth inhibition in experiment [1] is 1.68%; in experiment [2] it was 15.6%. Further, the viability increase in experiment [3] was -1.47%. Also, the viability in experiment [4] was 111%; in experiment [5], 91.1%. Moreover, the inhibition in experiment [6] is 0.625%. The RAM network inhibition in experiment [7] is -0.88%.

Turning to `COc1ccccc1-c1nnc(NC(=O)C(C)SC2=NCCS2)s1` (centres undefined), the figures for the growth inhibition in experiment [1] and in experiment [2] were 5.92% and 48.7% (active), respectively. In addition, the viability increase in experiment [3] was -4.43%. For the same compound, the figures for the viability in experiment [4] and in experiment [5] were 83.4% and 91.2%, respectively. Moreover, the inhibition in experiment [6] is -0.115%. Moreover, the RAM network inhibition in experiment [7] is 6.22%.

Take `CCOC(=O)C1=C(O)CSC1=Nc1ccc(Cl)cc1`: the figures for the growth inhibition in experiment [1] and in experiment [2] were -7.6% and -10.1%, respectively. Further, the viability increase in experiment [3] was -1.62%. For the same compound, the viability in experiment [4] is 107%; in experiment [5] it was 99.8%. In addition, the inhibition in experiment [6] is 1.17%. Moreover, the RAM network inhibition in experiment [7] is 7.14%.

As for `O=C(CCn1c(=O)oc2ccccc21)Nc1ccc2c(c1)OCCO2`, the values for the growth inhibition in experiment [1] and in experiment [2] were -3.18% and -9.54%, respectively. Besides, the viability increase in experiment [3] is -3.68%. In addition, the viability in experiment [4] is 103%; in experiment [5], 96%. Moreover, the inhibition in experiment [6] was 1.88%. Further, the RAM network inhibition in experiment [7] is 3.61%.

These data come from PubChem BioAssay.
